Calls of active or inactive are those of the source. No cut-off for these calls is given here.
Key:
A549 = experiment: Growth inhibition of human A549 cells after 72 hrs by MTT assay; assay type: functional; conditions: A549, 72 h
HeLa [1] = experiment: Growth inhibition of human HeLa cells after 72 hrs by MTT assay; assay type: functional
MDA-MB-231 = experiment: Growth inhibition of human MDA-MB-231 cells after 72 hrs by MTT assay; assay type: functional; conditions: MDA-MB-231, 72 h
Kasumi 1 = experiment: Growth inhibition of human Kasumi-1 cells after 72 hrs by MTT assay; assay type: functional; conditions: Kasumi 1, 72 h
RS4-11 = experiment: Growth inhibition of human RS4:11 cells after 72 hrs by MTT assay; assay type: functional; conditions: RS4-11, 72 h
Jurkat = experiment: Growth inhibition of human Jurkat cells after 72 hrs by MTT assay; assay type: functional
HT-29 = experiment: Growth inhibition of human HT-29 cells after 72 hrs by MTT assay; assay type: functional; conditions: HT-29, 72 h
CCRF-CEM [2] = experiment: Cytotoxicity against human CEM cells after 72 hrs by MTT assay; assay type: functional, cell-based
Outline: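 Cells seeded at 8 × 10^3 per well and preincubated 18 h at 37 °C, 5% CO2. Leukemia lines were in RPMI-1640 and adherent lines in DMEM, each with 10% FBS plus penicillin/streptomycin. Medium replaced with compound at varying concentrations, in triplicate, for 72 h.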

HeLa [3] = experiment: Cell cycle arrest in human HeLa cells assessed as accumulation at S phase after 24 hrs by propidium iodide staining-based flow cytometric analysis; assay type: functional
Outline: (§1)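 HeLa cells (5 × 10^5) exposed to graded compound concentrations for 24 h, fixed in ice-cold 70% ethanol, then lysed in buffer with RNase A and 0.1% Triton X-100. DNA stained with propidium iodide and phase distribution read by flow cytometry. Mean of two independent experiments ± SEM.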

HeLa [4] = experiment: Cell cycle arrest in human HeLa cells assessed as accumulation at G2/M phase after 24 hrs by propidium iodide staining-based flow cytometric analysis; assay type: functional; outline: as §1
HeLa [5] = experiment: Cell cycle arrest in human HeLa cells assessed as accumulation at G1 phase after 24 hrs by propidium iodide staining-based flow cytometric analysis; assay type: functional; outline: as §1
CCRF-CEM [6] = experiment: Cytotoxicity against human multidrug-resistant CEM/VBL100 cells after 72 hrs by MTT assay; assay type: functional, cell-based
Outline: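 CEMVbl-100 (vinblastine-selected, P-gp-overexpressing) cells maintained in RPMI-1640 containing 100 ng/mL vinblastine. Seeded at 8 × 10^3 per well, preincubated 18 h, then exposed in triplicate to varying concentrations for 72 h. Viability read by MTT. IC50 taken as mean ± SEM of three separate experiments.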

HeLa [7] = experiment: Induction of apoptosis in human HeLa cells at 0.1 uM after 24 to 48 hrs by propidium iodide/annexin V/FITC staining-based flow cytometric analysis; assay type: functional, cell-based
Outline: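 A549 or HeLa cells treated for 24 or 48 h. Cells harvested, double-stained with annexin-V-FITC and propidium iodide, and analysed by flow cytometry for phosphatidylserine exposure. Mean ± SEM of three independent experiments.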

Bos taurus = species on record: Bos taurus; experiment: Inhibition of [3H]colchicine binding to bovine brain tubulin at 1 to 5 uM by DEAE-cellulose filter method relative to control
HeLa [8] = experiment: Induction of mitochondrial membrane depolarization in human HeLa cells at 0.1 to 1 uM by JC-1 staining based flow cytometric analysis; assay type: functional, cell-based; conditions: TDE = time-dependent effect
Outline: (§2)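 HeLa cells exposed for 6, 12, 24 or 48 h. Stained either with JC-1 to read mitochondrial membrane potential or with H2-DCFDA to read ROS, then analysed by flow cytometry. Mean ± SEM of three independent experiments.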

[9] = biological target: T1, M-phase inducer phosphatase 3 (Homo sapiens) (UniProt P30307); experiment: Inhibition of cdc25c phosphorylation in human HeLa cells at 0.1 to 1 uM after 24 to 48 hrs by Western blot analysis; assay type: cell-based
T1 sequence (whole entry): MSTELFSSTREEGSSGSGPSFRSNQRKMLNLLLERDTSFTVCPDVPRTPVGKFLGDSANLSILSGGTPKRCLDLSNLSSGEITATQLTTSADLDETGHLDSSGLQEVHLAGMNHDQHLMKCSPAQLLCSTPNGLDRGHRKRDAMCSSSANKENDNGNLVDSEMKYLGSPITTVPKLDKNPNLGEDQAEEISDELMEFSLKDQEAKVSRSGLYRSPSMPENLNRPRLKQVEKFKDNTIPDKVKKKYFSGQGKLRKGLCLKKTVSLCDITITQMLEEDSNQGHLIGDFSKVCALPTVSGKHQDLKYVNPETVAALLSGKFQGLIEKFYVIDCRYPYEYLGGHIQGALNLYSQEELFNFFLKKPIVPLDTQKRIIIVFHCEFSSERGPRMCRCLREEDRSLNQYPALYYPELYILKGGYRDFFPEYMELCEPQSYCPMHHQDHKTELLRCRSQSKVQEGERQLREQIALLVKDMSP
Outline: (§3)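 HeLa cells treated for the stated times (24 or 48 h), washed in cold PBS and lysed on ice for 30 min. Lysate cleared at 15000 × g, 4 °C. 10 µg protein run on SDS-PAGE and blotted to PVDF, blocked in 5% BSA. Primary antibodies 2 h at room temperature, then peroxidase secondary 60 min, ECL detection. Membranes stripped and reprobed for γ-tubulin as loading control.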

HeLa [10] = experiment: Cell cycle arrest in human HeLa cells assessed as decrease in phosphatase cdc25c expression at 0.1 to 1 uM after 24 to 48 hrs by Western blot analysis; assay type: functional, cell-based; outline: as §3
HeLa [11] = experiment: Induction of apoptosis in human HeLa cells assessed as decrease in Bcl-2 levels at 0.1 to 1 uM after 24 hrs by Western blot analysis; assay type: functional, cell-based; outline: as §3
HeLa [12] = experiment: Induction of ROS production in human HeLa cells at 0.1 to 1 uM after 12 to 24 hrs by H2DCFDA staining based flow cytometric analysis; assay type: functional, cell-based; outline: as §2
[13] = biological target: Cyclin-dependent kinase 1 (Homo sapiens) (UniProt P06493); experiment: Inhibition of cdc2 phosphorylation at Y15 in human HeLa cells at 0.1 to 1 uM after 24 to 48 hrs by Western blot analysis; assay type: cell-based; outline: as §3
Chain of Cyclin-dependent kinase 1 (Homo sapiens) (P06493 whole entry, looked up): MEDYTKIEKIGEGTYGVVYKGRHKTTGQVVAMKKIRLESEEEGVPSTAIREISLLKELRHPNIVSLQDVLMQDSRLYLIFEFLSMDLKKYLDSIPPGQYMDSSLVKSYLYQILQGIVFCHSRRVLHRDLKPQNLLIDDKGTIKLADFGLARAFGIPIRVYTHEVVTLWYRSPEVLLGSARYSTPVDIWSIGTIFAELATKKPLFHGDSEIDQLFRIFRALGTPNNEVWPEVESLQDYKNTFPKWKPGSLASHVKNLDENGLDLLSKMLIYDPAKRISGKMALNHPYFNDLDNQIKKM

HeLa [14] = experiment: Induction of apoptosis in human HeLa cells assessed as decrease in Mcl-1 levels at 0.1 to 1 uM after 24 hrs by Western blot analysis; assay type: functional, cell-based; outline: as §3

| SMILES | GI50 (A549) | GI50 (HeLa [1]) | GI50 (MDA-MB-231) | GI50 (Kasumi 1) | GI50 (RS4-11) | GI50 (Jurkat) | GI50 (HT-29) | also measured |
| --- | --- | --- | --- | --- | --- | --- | --- | --- |
| CCCCCCCCCCCCCCCCCCn1ccc2c3c(=O)cc(C)[nH]c3ccc21 | 3400 nM | 2380 nM | > 10000 nM | > 10000 nM | > 10000 nM | > 10000 nM | > 10000 nM |  |
| CCn1ccc2c3c(=O)cc(-c4cccc5ccccc45)[nH]c3ccc21 |  |  |  |  |  |  |  | IC50 (CCRF-CEM [2]): 29.8 nM; Activity (HeLa [3]): Active; Activity (HeLa [4]): Active; Activity (HeLa [5]): Active; IC50 (CCRF-CEM [6]): 2.3 nM |
| CC[C@]1(O)C[C@@H]2CN(CCc3c([nH]c4ccccc34)[C@@](C(=O)OC)(c3cc4c(cc3OC)N(C)[C@H]3[C@@](O)(C(=O)OC)[C@H](OC(C)=O)[C@]5(CC)C=CCN6CC[C@]43[C@@H]65)C2)C1 [VINBLASTINE] |  |  |  |  |  |  |  | IC50 (CCRF-CEM [2]): 1.5 nM; IC50 (CCRF-CEM [6]): 285 nM |
| COc1ccc(/C=C\c2cc(OC)c(OC)c(OC)c2)cc1O |  |  |  |  |  |  |  | Activity (HeLa [7]): Active |
| CCn1ccc2ccc3[nH]c(-c4ccccc4)cc(=O)c3c21 | 7.1 nM | 49 nM | 641 nM | 30 nM | 13 nM | 27 nM | 16 nM | inhibition (Bos taurus): 24% |
| CCCCCCCCCCCCCCCCCCn1ccc2c3c(=O)cc(-c4ccccc4)[nH]c3ccc21 | 820 nM | 8350 nM | 5360 nM | > 10000 nM | > 10000 nM | > 10000 nM | > 10000 nM |  |
| CCn1ccc2c3c(=O)cc(-c4ccc5ccccc5c4)[nH]c3ccc21 | 744 nM | 714 nM | 465 nM | 396 nM | 22 nM | 32 nM | 376 nM |  |
| CCn1ccc2ccc3c(=O)cc(-c4ccccc4)[nH]c3c21 | 9590 nM | 5920 nM | > 10000 nM | > 10000 nM | > 10000 nM | > 10000 nM | > 10000 nM |  |
| CCn1ccc2c3c(=O)cc(-c4ccc5c(c4)OCO5)[nH]c3ccc21 |  |  |  |  |  |  |  | Activity (HeLa [8]): Tde; IC50 (CCRF-CEM [2]): 27.8 nM; inhibition [9]: Active; Activity (HeLa [10]): Active; Activity (HeLa [11]): Active; Activity (HeLa [3]): Active; Activity (HeLa [12]): Active; Activity (HeLa [4]): Active; inhibition [13]: Active; Activity (HeLa [14]): Active; Activity (HeLa [5]): Active; IC50 (CCRF-CEM [6]): 3.7 nM |
| CCn1ccc2cc3c(=O)cc(-c4ccccc4)[nH]c3cc21 | 7.1 nM | 49 nM | 641 nM | 30 nM | 13 nM | 27 nM | 16 nM | inhibition (Bos taurus): 24% |
| O=C1C=C(c2ccccc2)Nc2cccc3ccn1c23 | > 10000 nM | > 10000 nM | > 10000 nM | > 10000 nM | > 10000 nM | > 10000 nM | > 10000 nM |  |
| CCn1ccc2c3c(=O)cc(-c4ccc5c(c4)CCCC5)[nH]c3ccc21 |  |  |  |  |  |  |  | Activity (HeLa [3]): Active; Activity (HeLa [4]): Active; Activity (HeLa [5]): Active |
